17 compounds from ChEMBL document CHEMBL4368859, “Discovery of boron-containing compounds as Aβ aggregation inhibitors and antioxidants for the treatment of Alzheimer's disease” (Medchemcomm, 2018) can be followed below.

pIC50: −log10 of the molar value. The source made the active and inactive calls. No cut-off for these calls is given here.

Assay [1] is described as follows: Antioxidant activity assessed as trolox equivalents of AAPH radical scavenging activity at 20 uL preincubated for 10 mins followed by AAPH addition measured every min for 120 mins by ORAC-FL assay. The class given is functional. In outline:
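Test compound diluted to 10 µM in 75 mM phosphate buffer (pH 7.4). It was pre-incubated with fluorescein (70 nM final) at 37 °C, then AAPH (40 mM solution) was added. Fluorescence (ex 485/em 520 nm) was read each minute for 120 min. […] Triplicates, at least three independent runs, mean ± SD.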

Assay [2] has as its target T1, Amyloid-beta precursor protein (Homo sapiens, UniProt P05067). Description: Inhibition of self-induced aggregation of amyloid beta (1 to 42) (unknown origin) at 20 uM after 48 hrs by thioflavin T-based fluorescence method relative to control. In outline: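 Aβ1-42 stock was in 1% ammonium hydroxide, diluted in 50 mM phosphate buffer (pH 7.4). Peptide (25 µM final) was incubated ± compound at 37 °C for 48 h, with peptide-free blanks. Samples were diluted in 50 mM glycine-NaOH (pH 8.0) with 5 µM ThT and read after 5 min (ex 450/em 485 nm). Inhibition = (1−IFi/IFc)×100 after background subtraction. At least three independent measurements, mean ± SD.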

Assay [3] deals with T1, Amyloid-beta precursor protein. Description: Inhibition of self-induced aggregation of amyloid beta (1 to 42) (unknown origin) after 48 hrs by thioflavin T-based fluorescence method.
Assay [4] in a line: Metal chelating activity assessed as Fe3+-compound complex formation at 20 uM after 30 mins by UV-Vis spectrophotometric method.
A short description of assay [5]: Metal chelating activity assessed as Zn2+-compound complex formation at 20 uM after 30 mins by UV-Vis spectrophotometric method. In outline: (§1)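 UV-Vis absorption spectra were recorded for compound (20 µM final) alone or with CuSO4, FeSO4 or ZnCl2 (40 µM final) after 30 min. Medium was 20% (v/v) ethanol/buffer (20 mM HEPES, 150 mM NaCl, pH 7.4), at room temperature.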

The nature of assay [6]: Metal chelating activity assessed as Cu2+-compound complex formation by measuring shift in maximum absorption wavelength at 20 uM after 30 mins by UV-Vis spectrophotometric method. In outline:
as §1

Assay [7] addresses T1, Amyloid-beta precursor protein. Description: Potency index, ratio of curcumin IC50 to test compound IC50 for self-induced aggregation of amyloid beta (1 to 42) (unknown origin).
Assay [8] in a line: Metal chelating activity assessed as Fe2+-compound complex formation by measuring shift in maximum absorption wavelength at 20 uM after 30 mins by UV-Vis spectrophotometric method. Put shortly:
as §1

One may read the inhibition as how much of the control response was suppressed. The low end stands for a response near the control, the high end for a response far below the control. A word on the pIC50: it is −log10 of the IC50, conventionally taken in molar units. The low end stands for a high IC50, the high end for a low IC50.

T1 sequence (P05067 whole entry): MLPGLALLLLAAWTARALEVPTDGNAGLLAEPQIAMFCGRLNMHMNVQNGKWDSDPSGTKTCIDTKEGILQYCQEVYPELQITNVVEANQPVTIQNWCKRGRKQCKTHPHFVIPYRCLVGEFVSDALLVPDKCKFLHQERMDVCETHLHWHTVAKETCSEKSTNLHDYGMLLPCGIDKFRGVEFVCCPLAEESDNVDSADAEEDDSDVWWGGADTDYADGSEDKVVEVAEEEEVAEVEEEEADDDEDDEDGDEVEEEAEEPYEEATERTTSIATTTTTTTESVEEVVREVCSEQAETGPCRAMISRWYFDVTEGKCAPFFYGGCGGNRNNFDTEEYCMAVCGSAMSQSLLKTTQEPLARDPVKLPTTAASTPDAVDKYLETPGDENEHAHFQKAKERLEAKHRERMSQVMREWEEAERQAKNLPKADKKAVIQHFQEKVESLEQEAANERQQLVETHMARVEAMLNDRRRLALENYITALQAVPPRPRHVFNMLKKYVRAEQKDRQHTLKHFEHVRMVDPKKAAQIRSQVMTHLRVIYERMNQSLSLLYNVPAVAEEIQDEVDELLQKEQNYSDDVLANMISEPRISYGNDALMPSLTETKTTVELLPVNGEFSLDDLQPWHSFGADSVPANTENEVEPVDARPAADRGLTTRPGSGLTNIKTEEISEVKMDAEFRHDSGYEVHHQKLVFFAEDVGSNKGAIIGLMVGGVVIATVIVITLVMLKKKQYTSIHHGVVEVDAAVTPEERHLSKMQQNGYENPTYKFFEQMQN

For the compound `Oc1ccc(/C=C/c2cc(O)cc(O)c2)cc1`, the Activity (umolequiv/umol) in assay [1] stood at 5.33.
In the case of `CN(C)c1ccc2c3c(ccc2c1)OB(O)C(c1ccc(O)c(O)c1)=C3`, the inhibition in assay [2] was 49.5%. Also, the Activity (umolequiv/umol) in assay [1] is 4.88.
On to `OB1Oc2ccc3ccc(O)cc3c2C=C1c1cc(O)cc(O)c1`, for which the inhibition in assay [2] worked out at 78.7%. In assay [3], this compound showed a negative-log IC50 (pIC50) of 5.31. Moreover, the Activity (umolequiv/umol) in assay [1] was 5.34.
Compound `OB1Oc2ccc3ccc(O)cc3c2C=C1c1ccc(O)cc1` had an inhibition in assay [2] of 20.5%. For the same compound, the Activity (umolequiv/umol) in assay [1] was found to be 4.45.
`OB1Oc2ccc3ccccc3c2C=C1c1ccc(O)c(O)c1` had an inhibition in assay [2] of 43.7%. Besides, the Activity (umolequiv/umol) in assay [1] stood at 2.7.
`COc1ccc(/C=C/c2cc(OC)cc(OC)c2)cc1`: the Activity (umolequiv/umol) in assay [1] was 0.21.
For `OB1Oc2ccc3cc(O)ccc3c2C=C1c1cc(O)cc(O)c1`, in assay [2], the inhibition turned out to be 70.3%. Moreover, the pIC50 in assay [3] is 5.05. Further, in assay [1], the Activity (umolequiv/umol) turned out to be 5.87.
Regarding `OB1Oc2ccc3ccccc3c2C=C1c1cc(O)cc(O)c1`, the inhibition in assay [2] was determined as 67.3%. Also, the pIC50 in assay [3] is 4.90. For the same compound, the Activity (umolequiv/umol) in assay [1] was determined as 3.
The matching figures for `OB1Oc2cc(O)ccc2C=C1c1cc(O)cc(O)c1`: 50.2%, 4.66 and 4.84.
Consider `COc1cc(/C=C/C(=O)O)ccc1O`, for which the Activity (umolequiv/umol) in assay [1] is 3.24.
Regarding `OB1Oc2ccc3cc(O)ccc3c2C=C1c1ccc(O)c(O)c1`, in assay [2], the inhibition is 80.5%. The compound further had a pIC50 in assay [3] of 5.34. Moreover, the Activity (umolequiv/umol) in assay [1] amounted to 4.05.
On to `OB1Oc2ccc3cc(O)ccc3c2C=C1c1ccc(O)cc1`, for which, in assay [2], the inhibition came to 12.3%. Also, the Activity (umolequiv/umol) in assay [1] is 3.94.
Consider `CN(C)c1ccc2c3c(ccc2c1)OB(O)C(c1ccc(O)cc1)=C3`, for which the inhibition in assay [2] stood at 0%. In assay [1], the Activity (umolequiv/umol) was determined as 2.41.
The compound `OB1Oc2ccc3ccc(O)cc3c2C=C1c1ccc(O)c(O)c1` yielded an inhibition in assay [2] of 82.8%. Moreover, the result in assay [4] and in assay [5] was inactive. Also, the Activity is 355 nm in assay [6] and 350 nm in assay [8]. The compound further showed a pIC50 in assay [3] of 5.47. Besides, the Ratio IC50 in assay [7] stood at 4. The Activity (umolequiv/umol) in assay [1] was determined as 4.55.
Take `OB1Oc2ccc(O)cc2C=C1c1ccc(O)c(O)c1`: the inhibition in assay [2] came out at 58.8%. Besides, the pIC50 in assay [3] is 4.76. For the same compound, the Activity (umolequiv/umol) in assay [1] stood at 4.09.
In turn, `CN(C)c1ccc2c3c(ccc2c1)OB(O)C(c1cc(O)cc(O)c1)=C3` showed an inhibition in assay [2] of 32.4%. Further, the Activity (umolequiv/umol) in assay [1] came to 5.27.
In turn, `OB1Oc2ccc3ccccc3c2C=C1c1ccc(O)cc1` gave an inhibition in assay [2] of 0%. Moreover, the Activity (umolequiv/umol) in assay [1] came to 2.06.
